Compound activity deposited in PubChem BioAssay by The Scripps Research Institute Molecular Screening Center.
Jurkat tox 60K = cytotoxicity toward Jurkat T cells, primary screen, cytotoxicity control, cell-based, Jurkat E6.1, 60K MLSMR library. Jurkat E6.1 viability, ATP luminescence, 48 h. inhibition, % at 4 µM. hit rate 1.2% among 56,000. AID 463, 2006;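 active = inhibition above the mean inhibition of all tested compounds plus 3 SD, cut at about 28% in these data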
5HT1E ag = 5-HT1E receptor agonists, primary screen, cell-based, HTS | CHO 5-HT1E Ga15 NFAT-bla reporter, FRET; 0% DMSO wells, 100% control agonist wells | activation, % at 6 µM | hit rate 0.69% among 65,000;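 active = activation above a set limit, the screen-wide mean activation plus 3 SD, cut at about 8.5% in these data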
HTR1E antagonist = 5-HT1E receptor antagonists, primary screen, cell-based, HTS; CHO 5-HT1E Ga15 NFAT-bla reporter, FRET, antagonist; inhibition, % at 6 µM; hit rate 0.99% among 65,000;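 active = inhibition above a set limit, the mean inhibition across every tested compound plus 3 SD, cut at about 29% in these data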;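 note: signal is the 460 over 535 nm emission ratio of beta-lactamase substrate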
HEK293 NFkB inh = inhibitors of PMA/ionomycin-induced NF-kB reporter, primary screen, antigen receptor NF-kB inhibitor project, cell-based, HEK-293 luciferase reporter, luminescence; HEK-293 NF-kB luciferase reporter; inhibition, % at 3 µM; hit rate 0.21% among 62,000;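 active = inhibition above the mean of all tested compounds plus 3 SD, cut at about 40% in these data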
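Timing: 1 h pretreatment, 16 h stimulation, 37 °C; system: HEK-293 cells with stable firefly luciferase reporter driven by four HIV NF-kB elements; doses: 3 µM once, 0.30% DMSO; measured by: luciferase luminescence; control set: DMSO and 10 µM reference inhibitor; repeats: single test; reagent: PMA plus ionomycin mix as NF-kB-activating stimulus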
5HT1a ag = human 5-HT1a receptor agonists, primary screen, cell-based, CHO, Ga15 NFAT-bla reporter; 5-hydroxytryptamine receptor 1A (Homo sapiens), P08908; activation, % at 10 µM; CHO 5-HT1a Ga15 NFAT-bla reporter, FRET ratio; 0% basal, 100% maximal reference agonist; hit rate 0.56% among 65,000; AID 567, 2006;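 active = activation above the screen-wide mean activation plus 3 SD, cut at about 19% in these data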
Target sequence (P08908 whole entry, looked up): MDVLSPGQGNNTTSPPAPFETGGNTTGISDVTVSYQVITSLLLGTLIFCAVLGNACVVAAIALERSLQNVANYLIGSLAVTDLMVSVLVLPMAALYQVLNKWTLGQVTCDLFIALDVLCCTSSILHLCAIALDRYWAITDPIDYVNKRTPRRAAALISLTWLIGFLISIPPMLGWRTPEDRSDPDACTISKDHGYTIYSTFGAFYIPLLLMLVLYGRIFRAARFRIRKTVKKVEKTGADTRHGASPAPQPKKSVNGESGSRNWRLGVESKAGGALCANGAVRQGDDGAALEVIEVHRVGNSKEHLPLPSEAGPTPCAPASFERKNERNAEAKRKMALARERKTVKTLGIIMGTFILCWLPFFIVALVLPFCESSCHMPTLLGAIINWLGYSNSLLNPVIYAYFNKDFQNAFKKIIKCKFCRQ
5HT1a antag = human 5-HT1a receptor antagonists, primary screen, cell-based, CHO, Ga15 NFAT-bla reporter | 5-hydroxytryptamine receptor 1A (Homo sapiens), P08908 | CHO 5-HT1a Ga15 NFAT-bla reporter, antagonist mode | inhibition, % at 10 µM | hit rate 0.68% among 62,000 | AID 612, 2007;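 active = inhibition above the mean of all tested compounds plus 3 SD, cut at about 43% in these data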;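 note: receptor stimulated by 5-CT agonist at 100 nM near EC80; beta-lactamase reporter measured by ratiometric fluorescence of a cleavable substrate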
A number is an active result; i = inactive; nt = not tested or not shown. Rows were chosen to be rich in hits. Some 3.3% of all compounds tested hit in one or more screens of this group.

SMILES	Jurkat tox 60K	5HT1E ag	HTR1E antagonist	HEK293 NFkB inh	5HT1a ag	5HT1a antag
CC(=O)Nc1ccc(S(=O)(=O)N2CCC(n3cnc4cc(F)ccc43)CC2)cc1	i	i	i	i	i	i
CCOc1ccc(C2Oc3nc(SC)nnc3-c3ccccc3N2C(C)=O)cc1OC (centres undefined)	i	i	i	i	i	i
O=S(=O)(NCCCN1CCN(c2ccccc2F)CC1)c1cccc2cccnc12	i	9.1	i	i	i	i
N#CC1=C(N)N(c2ccccc2)C(c2ccco2)C1(C#N)C#N (centres undefined)	i	i	i	i	42	i
COc1ccc(CC(=O)Nc2cccc(-c3nnc(-c4cccc(C)c4)o3)c2)cc1OC	43	i	80	i	i	92
COc1ccc(N2CCN(c3oc(COc4ccc(Cl)cc4Cl)nc3C#N)CC2)cc1	i	i	i	i	i	59
CCCCNC(=O)c1cn(C)c2ccc(S(=O)(=O)N3CCOCC3)cc2c1=O	i	i	i	i	i	i
Cc1ccc2occ(CN3CCN(c4ccccc4)CC3)c(=O)c2c1	i	i	i	i	i	i
CC(C)(C)OC(=O)N[C@@H](Cc1ccccc1)c1nnc(S(=O)(=O)Cc2ccccc2)o1	i	i	55	i	i	78
CC(C)c1nnc(NC(=O)Cn2nc(-c3ccc4c(c3)OCCO4)ccc2=O)s1	i	14	i	i	i	i
Cc1ccc2c(C)nc(NC3=NCN(CCc4ccccc4)CN3)nc2c1	i	i	i	i	i	i
COc1cc(C)c(Cl)cc1S(=O)(=O)NCc1ccncc1	67	i	i	i	i	i
O=C(O)CCC(=O)Nc1nnc(C(F)(F)F)s1	i	i	i	i	i	i
COc1ccc(C(=O)NCC23C=CC(O2)C2C(=O)N(Cc4ccccc4)C(=O)C23)cc1 (centres undefined)	i	i	i	i	i	i
CN1C(=O)C(C(=O)NC(C)(C)C)C2c3ccccc3OC13CCCCC23 (centres undefined)	i	i	i	i	i	i
CCOc1cccc(C(=O)Nc2cccc(-c3nnc(-c4ccc(C)cc4)o3)c2)c1	i	i	i	i	i	i
COC(=O)c1cc(OC)c(OC)cc1NC(=O)C1CCC(=O)N1S(=O)(=O)c1ccc(C)cc1 (centres undefined)	i	i	36	i	i	i
CCc1nc(SCC(=O)Nc2ccc3c(c2)OCCO3)c2oc3ccccc3c2n1	i	i	i	i	i	i
O=C(Nc1nc2ccc(S(=O)(=O)N3CCCC3)cc2s1)C1CCCCC1	93	i	i	i	i	i
CC(NC(=O)CSc1ncccn1)c1ccccc1 (centres undefined)	i	i	i	i	i	i
O=C1CC(C(=O)Nc2ccccc2)C2(CCCC2)O1 (centres undefined)	nt	14	i	i	i	i
CCN(CCCc1ccccc1)CCCc1ccccc1	nt	30.8	i	nt	i	nt
Cc1nc2c3c(-c4ccccc4)nc(N4CCOCC4)nc3nn2c(C)c1CCC(=O)O	i	i	i	i	i	i
CCOC(=O)c1c(NC(=O)COC(=O)c2c(C)noc2C)sc2c1CCC2	i	i	i	i	i	i
N=c1c2c(n(Cc3ccc(F)cc3)c3c1CCC3)CCC2	i	i	i	i	i	i
SMILES	Jurkat tox 60K	5HT1E ag	HTR1E antagonist	HEK293 NFkB inh	5HT1a ag	5HT1a antag
O=C(O)C1CC=CCC1C(=O)Nc1ccc(S(=O)(=O)N2CCCc3ccccc32)cc1 (centres undefined)	35	i	i	i	i	i
COc1cccc(C(=O)N(Cc2ccc(N(C)C)cc2)C2CCS(=O)(=O)C2)c1 (centres undefined)	i	i	i	i	i	i
Cc1cc(/C=N/n2cnnc2)c(C)n1-c1ccc(OCc2ccccc2F)cc1	i	i	29	i	i	i
CN1CCN2c3ccccc3Cc3ccccc3C2C1 (centres undefined)	nt	86	i	nt	i	nt
Cc1ccc(OCC(=O)Nc2ccc(N3CCOCC3)cc2)cc1	i	i	i	i	i	i
CCCCn1c2c(c(=N)c3c1CCC3)CCC2	69	i	i	i	i	i
CN1CCN(C2=C(Cl)C(=O)N(C3CCCCC3)C2=O)CC1	i	39	i	i	i	i
COc1cc(S(=O)(=O)N2CCN(C(=O)c3ccccc3F)CC2)c(OC)cc1NC(C)=O	i	i	i	i	i	i
COc1ccc(C(O)c2nc3ccccc3n2C)cc1OC (centres undefined)	54	i	i	i	i	i
COc1ccc2c(c1)CCc1c(C(=O)Nc3ccc(OC)c(OC)c3)noc1-2	i	i	i	i	i	i
CCOC(=O)CSC1=C(C#N)C(c2ccc(Cl)cc2)CC(=O)N1 (centres undefined)	i	i	i	i	i	i
CS(=O)(=O)N(CC(=O)N1CCCCCC1)c1ccccc1	i	32	i	i	i	i
CCc1nc(SCC(=O)Nc2nccs2)c2oc3ccccc3c2n1	i	i	38	i	i	i
Cc1ccc(-n2ncc3c(N4CCCC4)ncnc32)c(C)c1	nt	i	i	nt	i	nt
CCN(CC)c1ccc2c(Cl)c(Br)c(=O)oc2c1	i	i	91	i	i	95
COc1ccccc1N1CCN(Cc2ccc(OC)c(OC)c2OC)CC1	i	31.0	i	i	i	61.7
COc1ccccc1C1N(c2ccc(Cl)cc2)C(=O)C2CCCN21 (centres undefined)	i	15	i	i	i	i
COc1cc(C2NC(=O)NC(C)=C2C(=O)OC2CCCCC2)cc(Br)c1O (centres undefined)	i	i	i	i	i	i
COc1ccc(OC)c(NC(=O)C2CCCCC2C(=O)O)c1 (centres undefined)	i	15	i	i	i	i
O=S(CCc1ccncc1)Cc1ccccc1 (centres undefined)	nt	i	i	nt	40	nt
Cc1ccc(C2c3c(oc4ccccc4c3=O)C(=O)N2c2nnc(C(C)C)s2)o1 (centres undefined)	i	i	32	i	i	i
Fc1cccc(-c2cc3nc4c(c(N5CCOCC5)n3n2)CCCC4)c1	i	i	30	i	i	i
O=C(Cc1ccccc1)N1CCN(C(=O)c2cccs2)CC1	i	i	i	i	i	i
Cc1cc(C)n2nc(SCc3cc(=O)n4c(C)cccc4n3)nc2n1	nt	i	i	i	i	i
Cc1cccc(NC(=O)CSc2ncnc3c2oc2ccccc23)c1	i	i	i	i	i	i
Cc1sc2ncnc(SCc3ccco3)c2c1C	i	i	i	i	i	i
CC1Cc2ccccc2N1C(=O)c1cc2c(=O)n3ccccc3nc2n1C (centres undefined)	i	i	39	i	i	i
O=c1cc(-c2ccccc2)[nH]c2nc3ccccc3n12	46.7	i	i	i	i	i
